Laboratory results published in ChEMBL document CHEMBL1156002, “Synthesis, Raman, FT-IR, NMR spectroscopic characterization, antimicrobial activity, cytotoxicity and DNA binding of new mixed aza-oxo-thia macrocyclic compounds” (2009).
≈ marks a conversion by molar mass, not a printed value. Calls of active or inactive are those of the source. No cut-off for these calls is given here.

What was measured:
[1] = test system: Kluyveromyces marxianus; assay: Antifungal activity against Kluyveromyces fragilis NRRL 2415 after 24 hrs by broth micro dilution method; format: functional; settings: NRRL 2415, 24 h
Outline: (§1)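 Broth microdilution was run in cation-adjusted Mueller Hinton Broth. Compounds were dissolved in DMSO at 2 mg mL^-1 and serially diluted two-fold. Yeast precultures were grown in Malt Extract Broth for 48 h. The final inoculum was about 10⁶ cfu mL^-1, and plates were incubated at 37 °C for 24 h. The MIC was read from this series.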

[2] = test system: A549; assay: Cytotoxicity against human A549 cells assessed as cell viability at 1 uM after 24 hrs by MTT assay; format: functional; settings: A549, 24 h, read-out: Activity
Outline: (§2)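 Cells were seeded at 3.10³–5.10³ per well in RPMI 1640 with 10% FBS, 4 mM L-glutamine and penicillin/streptomycin, then held 24 h at 37 °C under 5% CO₂. Ligands (DMSO, final 0.5% v/v) were added at 0.1–100 for 24 or 48 h. MTT was added for 4 h and dissolved in 50% DMF/5% SDS. A570 was read, and cytotoxicity was calculated as 100×(OD treated/OD untreated).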

[3] = Cytotoxicity against human 23132/87 cells assessed as cell viability at 100 uM after 48 hrs by MTT assay; format: functional; settings: 23132-87, 48 h, read-out: Activity; outline: as §2
[4] = test system: Klebsiella pneumoniae; assay: Antibacterial activity against Klebsiella pneumoniae UC57 after 24 hrs by broth micro dilution method; format: functional; settings: UC57, 24 h
[5] = test system: A549; assay: Induction of apoptosis in human A549 cells assessed as change in nuclear appearance at 100 uM after 24 hrs by hoechst nuclear staining; format: functional, cell-based
Outline: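 Cells grown in 6-well plates were treated for 24 h, washed three times in PBS and fixed in ice-cold methanol for 10 min. They were stained with Hoechst 33258 for 5 min, destained in double-distilled water for 5 min and examined by fluorescence microscopy. Untreated and DMSO-treated cells served as controls.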

[6] = test system: Klebsiella pneumoniae; assay: Antibacterial activity against Klebsiella pneumoniae UC57 after 24 hrs by agar disk diffusion assay; format: functional
Outline: (§3)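 Disk diffusion with sterile 6 mm discs loaded with DMSO solutions of the test agents and placed on inoculated agar. Bacteria were pre-grown in Nutrient Broth at 30 °C for 24 h, and plates were incubated at 35 °C for 24 h. Each plate carried a reference antibiotic disc matched to the organism, and a DMSO-only solvent control was run.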

[7] = test system: Mycolicibacterium smegmatis; assay: Antibacterial activity against Mycobacterium smegmatis CCM 2067 after 24 hrs by agar disk diffusion assay; format: functional; outline: as §3
[8] = test system: Pseudomonas aeruginosa; assay: Antibacterial activity against Pseudomonas aeruginosa ATCC 27853 after 24 hrs by broth micro dilution method; format: functional; settings: ATCC 27853, 24 h
[9] = Cytotoxicity against human 23132/87 cells assessed as cell viability at 10 uM after 24 hrs by MTT assay; format: functional; settings: 23132-87, 24 h, read-out: Activity; outline: as §2
[10] = test system: Candida albicans; assay: Antifungal activity against Candida albicans ATCC 10231 after 24 hrs by broth micro dilution method; format: functional; settings: ATCC 10231, 24 h; outline: as §1
[11] = test system: Micrococcus luteus; assay: Antibacterial activity against Micrococcus luteus La 2971 after 24 hrs by broth micro dilution method; format: functional; settings: La 2971, 24 h
[12] = test system: Listeria monocytogenes; assay: Antibacterial activity against Listeria monocytogenes ATCC 15313 after 24 hrs by broth micro dilution method; format: functional; settings: ATCC 15313, 24 h
[13] = test system: Bacillus cereus; assay: Antibacterial activity against Bacillus cereus ATCC 7064 after 24 hrs by agar disk diffusion assay; format: functional; outline: as §3
[14] = Cytotoxicity against human 23132/87 cells assessed as cell viability at 1 uM after 24 hrs by MTT assay; format: functional; settings: 23132-87, 24 h, read-out: Activity; outline: as §2
[15] = test system: Hanseniaspora guilliermondii; assay: Antifungal activity against Hanseniaspora guilliermondii DSM 3432 after 72 hrs by agar disk diffusion assay; format: functional
Outline: (§4)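 Sterile 6 mm paper discs were loaded with ligand solution freshly prepared in DMSO and placed on inoculated agar. The inoculum came from broth cultures: bacteria in Nutrient Broth at 30 °C for 24 h, yeasts in Malt Extract Broth for 48 h. Plates were incubated at 35 °C for 24 h (bacteria) or 25 °C for 72 h (yeasts). A DMSO solvent control and a reference antibiotic disc were included on each plate.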

[16] = test system: A549; assay: Cytotoxicity against human A549 cells assessed as cell viability at 0.1 uM after 48 hrs by MTT assay; format: functional; settings: A549, 48 h, read-out: Activity; outline: as §2
[17] = test system: Debaryomyces hansenii; assay: Antifungal activity against Debaryomyces hansenii DSM 70238 after 72 hrs by agar disk diffusion assay; format: functional; outline: as §4
[18] = test system: Bacillus cereus; assay: Antibacterial activity against Bacillus cereus ATCC 7064 after 24 hrs by broth micro dilution method; format: functional; settings: ATCC 7064, 24 h
[19] = test system: A549; assay: Cytotoxicity against human A549 cells assessed as cell viability at 10 uM after 24 hrs by MTT assay; format: functional; settings: A549, 24 h, read-out: Activity; outline: as §2
[20] = test system: A549; assay: Cytotoxicity against human A549 cells assessed as cell viability at 10 uM after 48 hrs by MTT assay; format: functional; settings: A549, 48 h, read-out: Activity; outline: as §2
[21] = test system: A549; assay: Cytotoxicity against human A549 cells assessed as cell viability at 100 uM after 48 hrs by MTT assay; format: functional; settings: A549, 48 h, read-out: Activity; outline: as §2
[22] = test system: A549; assay: Induction of apoptosis in human A549 cells assessed as DNA fragmentation at 100 uM after 24 hrs by DNA fragmentation assay; format: functional, cell-based
Outline: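 10 × 10⁴ cells were seeded in 6-well plates and treated with ligand for 24 h. Cells were then collected and washed in PBS, and DNA was extracted with a kit. Extracts were run on 1.5% agarose alongside a 100 bp marker, an untreated control and DMSO-treated controls, and ladders were visualized under UV.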

[23] = test system: Staphylococcus aureus; assay: Antibacterial activity against Staphylococcus aureus ATCC 6538 after 24 hrs by agar disk diffusion assay; format: functional; outline: as §3
[24] = test system: Proteus vulgaris; assay: Antibacterial activity against Proteus vulgaris ATCC 8427 after 24 hrs by agar disk diffusion assay; format: functional; outline: as §3
[25] = Cytotoxicity against human 23132/87 cells assessed as cell viability at 0.1 uM after 24 hrs by MTT assay; format: functional; settings: 23132-87, 24 h, read-out: Activity; outline: as §2
[26] = test system: A549; assay: Cytotoxicity against human A549 cells assessed as cell viability at 0.1 uM after 24 hrs by MTT assay; format: functional; settings: A549, 24 h, read-out: Activity; outline: as §2
[27] = Cytotoxicity against human 23132/87 cells assessed as cell viability at 100 uM after 24 hrs by MTT assay; format: functional; settings: 23132-87, 24 h, read-out: Activity; outline: as §2
[28] = test system: Hanseniaspora guilliermondii; assay: Antifungal activity against Hanseniaspora guilliermondii DSM 3432 after 24 hrs by broth micro dilution method; format: functional; settings: DSM 3432, 24 h; outline: as §1
[29] = test system: A549; assay: Cytotoxicity against human A549 cells assessed as cell viability at 100 uM after 24 hrs by MTT assay; format: functional; settings: A549, 24 h, read-out: Activity; outline: as §2
[30] = test system: Micrococcus luteus; assay: Antibacterial activity against Micrococcus luteus La 2971 after 24 hrs by agar disk diffusion assay; format: functional; outline: as §3
[31] = test system: Candida albicans; assay: Antifungal activity against Candida albicans ATCC 10231 after 72 hrs by agar disk diffusion assay; format: functional; outline: as §4
[32] = test system: Kluyveromyces marxianus; assay: Antifungal activity against Kluyveromyces fragilis NRRL 2415 after 72 hrs by agar disk diffusion assay; format: functional; outline: as §4
[33] = test system: Escherichia coli; assay: Antibacterial activity against Escherichia coli ATCC 11230 after 24 hrs by broth micro dilution method; format: functional; settings: ATCC 11230, 24 h
[34] = test system: Staphylococcus aureus; assay: Antibacterial activity against Staphylococcus aureus ATCC 6538 after 24 hrs by broth micro dilution method; format: functional; settings: ATCC 6538, 24 h
[35] = test system: Pseudomonas aeruginosa; assay: Antibacterial activity against Pseudomonas aeruginosa ATCC 27853 after 24 hrs by agar disk diffusion assay; format: functional; outline: as §3
[36] = test system: A549; assay: Cytotoxicity against human A549 cells assessed as cell viability at 1 uM after 48 hrs by MTT assay; format: functional; settings: A549, 48 h, read-out: Activity; outline: as §2

SMILES | MIC [1] [µg/mL] | viability at 1 µM [2] [%] | viability at 100 µM [3] [%] | MIC [4] [µg/mL] | Activity [5] | inhibition zone (IZ) [6] [mm] | inhibition zone (IZ) [7] [mm] | MIC [8] [µg/mL] | viability at 10 µM [9] [%] | MIC [10] [µg/mL] | MIC [11] [µg/mL] | MIC [12] [µg/mL] | inhibition zone (IZ) [13] [mm] | viability at 1 µM [14] [%] | inhibition zone (IZ) [15] [mm] | viability at 0.1 µM [16] [%] | inhibition zone (IZ) [17] [mm] | MIC [18] [µg/mL] | viability at 10 µM [19] [%] | viability at 10 µM [20] [%] | other results
O=C1CSCC(=O)Nc2nc(nc(-c3ccccc3)n2)NC(=O)CSCC(=O)Nc2nc(nc(-c3ccccc3)n2)N1 | 6.25 (≈ 10.4 µM) | > 86 | > 86 | 12.5 (≈ 20.7 µM) | inactive | 13 | 10 | 50 (≈ 83 µM) | > 86 | 6.25 (≈ 10.4 µM) | 12.5 (≈ 20.7 µM) | 25 (≈ 41.5 µM) | 14 | > 86 | 20 | > 86 | 18 | 6.25 (≈ 10.4 µM) | > 86 | > 86 | viability at 100 µM [21]: > 86%; Activity [22]: inactive; inhibition zone (IZ) [23]: 12 mm; inhibition zone (IZ) [24]: 12 mm; viability at 0.1 µM [25]: > 86%; viability at 0.1 µM [26]: > 86%; viability at 100 µM [27]: > 86%; MIC [28]: 1.56 µg/mL (≈ 2.59 µM); viability at 100 µM [29]: > 86%; inhibition zone (IZ) [30]: 14 mm; inhibition zone (IZ) [31]: 16 mm; inhibition zone (IZ) [32]: 15 mm; MIC [33]: 25 µg/mL (≈ 41.5 µM); MIC [34]: 12.5 µg/mL (≈ 20.7 µM); inhibition zone (IZ) [35]: 9 mm; viability at 1 µM [36]: > 86%
O=C1CCSCCC(=O)Nc2nc(nc(-c3ccccc3)n2)NC(=O)CCSCCC(=O)Nc2nc(nc(-c3ccccc3)n2)N1 | 6.25 (≈ 9.49 µM) | > 86 | > 86 | 12.5 (≈ 19 µM) | inactive | 13 | 9 | 25 (≈ 37.9 µM) | > 86 | 3.12 (≈ 4.74 µM) | 12.5 (≈ 19 µM) | 25 (≈ 37.9 µM) | 13 | > 86 | 19 | > 86 | 18 | 12.5 (≈ 19 µM) | > 86 | > 86 | viability at 100 µM [21]: > 86%; Activity [22]: inactive; inhibition zone (IZ) [23]: 10 mm; inhibition zone (IZ) [24]: 11 mm; viability at 0.1 µM [25]: > 86%; viability at 0.1 µM [26]: > 86%; viability at 100 µM [27]: > 86%; MIC [28]: 1.56 µg/mL (≈ 2.37 µM); viability at 100 µM [29]: > 86%; inhibition zone (IZ) [30]: 12 mm; inhibition zone (IZ) [31]: 19 mm; inhibition zone (IZ) [32]: 16 mm; MIC [33]: 25 µg/mL (≈ 37.9 µM); MIC [34]: 25 µg/mL (≈ 37.9 µM); inhibition zone (IZ) [35]: 11 mm; viability at 1 µM [36]: > 86%
